Key:
[1] = Study 1 Part 2: adverse events after multiple OD doses via SDDPI; format: in vivo, human
Outline: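 In Study 1 Part 2, healthy men were randomized to five parallel, dose-escalating cohorts. Each received test compound (100–1,600 µg) or matching placebo once daily for 7 days via a capsule-based single-dose dry-powder inhaler. AEs and investigator-assessed relation to study medication were recorded. Results are number (%) of subjects in the safety population (randomized, at least one dose).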

[2] = human liver; cited from earlier work
[3] = Safety assessments in both studies; format: in vivo, human
Outline: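 Healthy non- or ex-smoking volunteers aged 18–55 (Study 1 men only; Study 2 men and women), randomized, double-blind, placebo-controlled, single centre. AEs were recorded with the investigator-judged relation to study drug. Haematology and blood chemistry were taken at baseline and end of dosing. Blood pressure, ECG and 24 h Holter were taken at regular intervals, and FEV1 was checked for post-dose bronchospasm.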

[4] = cited from earlier work
[5] = in humans; cited from earlier work
[6] = rats and ferrets, intratracheal administration at doses compatible with those used in humans; cited from earlier work
[7] = system: human bronchial epithelial cells; details: alone and in combination with low-dose corticosteroids; cited from earlier work
[8] = Study 2 Part 2: adverse events after multiple BID doses via MDDPI; format: in vivo, human; details: N=9
Outline: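 Study 2 Part 2 used three parallel escalating cohorts of healthy men and women. Subjects inhaled test compound at 1,200, 2,000 or 2,400 µg twice daily, or placebo, for 14 days via a reservoir multi-dose dry-powder inhaler, confined from day −2 to day 15. AEs were recorded with investigator-assessed relation to study medication, as number (%) of the safety population.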

[9] = following both single and multiple doses

CS(=O)(=O)Nc1ccc(C(=O)O[C@@H](Cc2c(Cl)c[n+]([O-])cc2Cl)c2ccc(OC(F)F)c(OCC3CC3)c2)cc1OCC1CC1 [CHF6001]
AE considered related to study medication ([1]; 100 µg OD 7 days, N=8): 0 Number (%) of subjects | AE leading to death ([1]; 100 µg OD 7 days, N=8): 0 Number (%) of subjects | AE leading to withdrawal ([1]; 100 µg OD 7 days, N=8): 0 Number (%) of subjects | At least one AE ([1]; 100 µg OD 7 days, N=8): 3 (37.5) Number (%) of subjects | At least one SAE ([1]; 100 µg OD 7 days, N=8): 0 Number (%) of subjects | Back pain (AE) ([1]; 100 µg OD 7 days, N=8): 0 Number (%) of subjects | Diarrhea (AE considered related to study medication) ([1]; 100 µg OD 7 days, N=8): 0 Number (%) of subjects | Flatulence (AE considered related to study medication) ([1]; 100 µg OD 7 days, N=8): 0 Number (%) of subjects | Headache (AE considered related to study medication) ([1]; 100 µg OD 7 days, N=8): 0 Number (%) of subjects | Headache (AE) ([1]; 100 µg OD 7 days, N=8): 0 Number (%) of subjects | Nausea (AE considered related to study medication) ([1]; 100 µg OD 7 days, N=8): 0 Number (%) of subjects | Parosmia (AE considered related to study medication) ([1]; 100 µg OD 7 days, N=8): 0 Number (%) of subjects | Severe AE ([1]; 100 µg OD 7 days, N=8): 0 Number (%) of subjects | AE considered related to study medication ([1]; 300 µg OD 7 days, N=8): 0 Number (%) of subjects | AE leading to death ([1]; 300 µg OD 7 days, N=8): 0 Number (%) of subjects | AE leading to withdrawal ([1]; 300 µg OD 7 days, N=8): 0 Number (%) of subjects | At least one AE ([1]; 300 µg OD 7 days, N=8): 2 (25.0) Number (%) of subjects | At least one SAE ([1]; 300 µg OD 7 days, N=8): 0 Number (%) of subjects | Back pain (AE) ([1]; 300 µg OD 7 days, N=8): 0 Number (%) of subjects | Diarrhea (AE considered related to study medication) ([1]; 300 µg OD 7 days, N=8): 0 Number (%) of subjects | Flatulence (AE considered related to study medication) ([1]; 300 µg OD 7 days, N=8): 0 Number (%) of subjects | Headache (AE considered related to study medication) ([1]; 300 µg OD 7 days, N=8): 0 Number (%) of subjects | Headache (AE) ([1]; 300 µg OD 7 days, N=8): 0 Number (%) of subjects | Nausea (AE considered related to study medication) ([1]; 300 µg OD 7 days, N=8): 0 Number (%) of subjects | Parosmia (AE considered related to study medication) ([1]; 300 µg OD 7 days, N=8): 0 Number (%) of subjects | Severe AE ([1]; 300 µg OD 7 days, N=8): 0 Number (%) of subjects | AE considered related to study medication ([1]; 600 µg OD 7 days, N=9): 0 Number (%) of subjects | AE leading to death ([1]; 600 µg OD 7 days, N=9): 0 Number (%) of subjects | AE leading to withdrawal ([1]; 600 µg OD 7 days, N=9): 0 Number (%) of subjects | At least one AE ([1]; 600 µg OD 7 days, N=9): 5 (55.6) Number (%) of subjects | At least one SAE ([1]; 600 µg OD 7 days, N=9): 0 Number (%) of subjects | Back pain (AE) ([1]; 600 µg OD 7 days, N=9): 0 Number (%) of subjects | Diarrhea (AE considered related to study medication) ([1]; 600 µg OD 7 days, N=9): 0 Number (%) of subjects | Flatulence (AE considered related to study medication) ([1]; 600 µg OD 7 days, N=9): 0 Number (%) of subjects | Headache (AE considered related to study medication) ([1]; 600 µg OD 7 days, N=9): 0 Number (%) of subjects | Headache (AE) ([1]; 600 µg OD 7 days, N=9): 2 (22.2) Number (%) of subjects | Nausea (AE considered related to study medication) ([1]; 600 µg OD 7 days, N=9): 0 Number (%) of subjects | Parosmia (AE considered related to study medication) ([1]; 600 µg OD 7 days, N=9): 0 Number (%) of subjects | Severe AE ([1]; 600 µg OD 7 days, N=9): 0 Number (%) of subjects | AE considered related to study medication ([1]; 1,200 µg OD 7 days, N=9): 0 Number (%) of subjects | AE leading to death ([1]; 1,200 µg OD 7 days, N=9): 0 Number (%) of subjects | AE leading to withdrawal ([1]; 1,200 µg OD 7 days, N=9): 0 Number (%) of subjects | At least one AE ([1]; 1,200 µg OD 7 days, N=9): 2 (22.2) Number (%) of subjects | At least one SAE ([1]; 1,200 µg OD 7 days, N=9): 0 Number (%) of subjects | Back pain (AE) ([1]; 1,200 µg OD 7 days, N=9): 0 Number (%) of subjects | Diarrhea (AE considered related to study medication) ([1]; 1,200 µg OD 7 days, N=9): 0 Number (%) of subjects | Flatulence (AE considered related to study medication) ([1]; 1,200 µg OD 7 days, N=9): 0 Number (%) of subjects | Headache (AE considered related to study medication) ([1]; 1,200 µg OD 7 days, N=9): 0 Number (%) of subjects | Headache (AE) ([1]; 1,200 µg OD 7 days, N=9): 0 Number (%) of subjects | Nausea (AE considered related to study medication) ([1]; 1,200 µg OD 7 days, N=9): 0 Number (%) of subjects | Parosmia (AE considered related to study medication) ([1]; 1,200 µg OD 7 days, N=9): 0 Number (%) of subjects | Severe AE ([1]; 1,200 µg OD 7 days, N=9): 0 Number (%) of subjects | AE considered related to study medication ([1]; 1,600 µg OD 7 days, N=7): 0 Number (%) of subjects | AE leading to death ([1]; 1,600 µg OD 7 days, N=7): 0 Number (%) of subjects | AE leading to withdrawal ([1]; 1,600 µg OD 7 days, N=7): 0 Number (%) of subjects | At least one AE ([1]; 1,600 µg OD 7 days, N=7): 3 (42.9) Number (%) of subjects | At least one SAE ([1]; 1,600 µg OD 7 days, N=7): 0 Number (%) of subjects | Back pain (AE) ([1]; 1,600 µg OD 7 days, N=7): 0 Number (%) of subjects | Diarrhea (AE considered related to study medication) ([1]; 1,600 µg OD 7 days, N=7): 0 Number (%) of subjects | Flatulence (AE considered related to study medication) ([1]; 1,600 µg OD 7 days, N=7): 0 Number (%) of subjects | Headache (AE considered related to study medication) ([1]; 1,600 µg OD 7 days, N=7): 0 Number (%) of subjects | Headache (AE) ([1]; 1,600 µg OD 7 days, N=7): 0 Number (%) of subjects | Nausea (AE considered related to study medication) ([1]; 1,600 µg OD 7 days, N=7): 0 Number (%) of subjects | Parosmia (AE considered related to study medication) ([1]; 1,600 µg OD 7 days, N=7): 0 Number (%) of subjects | Severe AE ([1]; 1,600 µg OD 7 days, N=7): 0 Number (%) of subjects | metabolic stability [2]: metabolically stable | mean laboratory values ([3]; both studies): within normal ranges | post-dose decreases in FEV1 (bronchospasm) ([3]; both studies, single and multiple doses): no clinically significant post-dose decreases | mean ECG values [3, 9]: within the normal range | mean systolic and diastolic blood pressure [3, 9]: within the normal range | nausea events ([3]; following single doses in both studies): no nausea events | relationship between dose and occurrence of AEs or serious adverse events ([3]; single or multiple dosing): no relationship | systemic bioavailability ([4]; after intratracheal administration): low systemic bioavailability | bioavailability ([4]; after oral administration): very low bioavailability | elimination ([4]; following intravenous administration, predominantly via the fecal route): rapidly eliminated | plasma protein bound [5]: > 99% | emesis or nausea [6]: no evidence of emesis or nausea | cytokine levels after rhinovirus challenge [7]: reduced the levels of a range of cytokines in a concentration-dependent manner | AE considered related to study medication ([8]; 1,200 µg BID 14 days): 4 (44.4) Number (%) of subjects | AE leading to death ([8]; 1,200 µg BID 14 days): 0 Number (%) of subjects | AE leading to withdrawal ([8]; 1,200 µg BID 14 days): 0 Number (%) of subjects | At least one AE ([8]; 1,200 µg BID 14 days): 6 (66.7) Number (%) of subjects | At least one SAE ([8]; 1,200 µg BID 14 days): 0 Number (%) of subjects | Back pain (AE) ([8]; 1,200 µg BID 14 days): 0 Number (%) of subjects | Diarrhea (AE considered related to study medication) ([8]; 1,200 µg BID 14 days): 1 (11.1) Number (%) of subjects | Flatulence (AE considered related to study medication) ([8]; 1,200 µg BID 14 days): 1 (11.1) Number (%) of subjects | Headache (AE considered related to study medication) ([8]; 1,200 µg BID 14 days): 3 (33.3) Number (%) of subjects | Headache (AE) ([8]; 1,200 µg BID 14 days): 3 (33.3) Number (%) of subjects | Nausea (AE considered related to study medication) ([8]; 1,200 µg BID 14 days): 0 Number (%) of subjects | Parosmia (AE considered related to study medication) ([8]; 1,200 µg BID 14 days): 0 Number (%) of subjects | Severe AE ([8]; 1,200 µg BID 14 days): 0 Number (%) of subjects | AE leading to death ([8]; 2,000 µg BID 14 days): 0 Number (%) of subjects | AE leading to withdrawal ([8]; 2,000 µg BID 14 days): 0 Number (%) of subjects | At least one AE ([8]; 2,000 µg BID 14 days): 5 (55.6) Number (%) of subjects | At least one SAE ([8]; 2,000 µg BID 14 days): 0 Number (%) of subjects | Back pain (AE) ([8]; 2,000 µg BID 14 days): 3 (33.3) Number (%) of subjects | Diarrhea (AE considered related to study medication) ([8]; 2,000 µg BID 14 days): 0 Number (%) of subjects | Flatulence (AE considered related to study medication) ([8]; 2,000 µg BID 14 days): 0 Number (%) of subjects | Headache (AE considered related to study medication) ([8]; 2,000 µg BID 14 days): 2 (22.2) Number (%) of subjects | Headache (AE) ([8]; 2,000 µg BID 14 days): 2 (22.2) Number (%) of subjects | Nausea (AE considered related to study medication) ([8]; 2,000 µg BID 14 days): 0 Number (%) of subjects | Parosmia (AE considered related to study medication) ([8]; 2,000 µg BID 14 days): 0 Number (%) of subjects | Severe AE ([8]; 2,000 µg BID 14 days): 1 (11.1) Number (%) of subjects | AE considered related to study medication ([8]; 2,400 µg BID 14 days): 1 (11.1) Number (%) of subjects | AE leading to death ([8]; 2,400 µg BID 14 days): 0 Number (%) of subjects | AE leading to withdrawal ([8]; 2,400 µg BID 14 days): 1 (11.1) Number (%) of subjects | At least one AE ([8]; 2,400 µg BID 14 days): 7 (77.8) Number (%) of subjects | At least one SAE ([8]; 2,400 µg BID 14 days): 0 Number (%) of subjects | Back pain (AE) ([8]; 2,400 µg BID 14 days): 5 (55.6) Number (%) of subjects | Diarrhea (AE considered related to study medication) ([8]; 2,400 µg BID 14 days): 0 Number (%) of subjects | Flatulence (AE considered related to study medication) ([8]; 2,400 µg BID 14 days): 0 Number (%) of subjects | Headache (AE considered related to study medication) ([8]; 2,400 µg BID 14 days): 1 (11.1) Number (%) of subjects | Headache (AE) ([8]; 2,400 µg BID 14 days): 2 (22.2) Number (%) of subjects | Nausea (AE considered related to study medication) ([8]; 2,400 µg BID 14 days): 0 Number (%) of subjects | Parosmia (AE considered related to study medication) ([8]; 2,400 µg BID 14 days): 0 Number (%) of subjects | Severe AE ([8]; 2,400 µg BID 14 days): 0 Number (%) of subjects

Reference: publication PMC6203112 (International Journal of Chronic Obstructive Pulmonary …, 2018)
